Source: ChEMBL document CHEMBL4480361, “Design, synthesis, and in vitro biological evaluation of novel benzimidazole tethered allylidenehydrazinylmethylthiazole derivatives as potent inhibitors of Mycobacterium tuberculosis” (Medchemcomm, 2019)
In brackets after ≈: the same amount, converted by molar mass.

Columns and labels:
[1] = tested on: Mycobacterium tuberculosis; assay: Antitubercular activity against auto-luminescent Mycobacterium tuberculosis H37Ra measured for 5 days by luminescence assay; assay type: functional; conditions: 120 h
Procedure, shortened: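 Unmarked autoluminescent H37Ra homogenised with glass beads, grown in 7H9 with 0.05% Tween 80 and 10% OADC to OD600 0.3–0.5. At 2 million RLU, diluted to 2000–4000 RLU in Tween-free 7H9. Compounds tested in 3-fold steps from […] μg mL⁻¹, with DMSO and rifampicin (10, 1, 0.1 μg mL⁻¹) controls. RLU read daily for 5 days. MIClux is the lowest concentration giving RLUdrug/RLUDMSO below 10%.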

MDCK = assay: Cytotoxicity against MDCK cells assessed as reduction in cell viability after 72 hrs by CCK-8 assay; assay type: cell-based; conditions: Canis lupus familiaris
[2] = tested on: Mycobacterium tuberculosis; assay: Antitubercular activity against Mycobacterium tuberculosis H37Ra measured for 5 days by resazurin dye-based assay; assay type: functional; conditions: 120 h

Structure (SMILES)	MIC90 [1] [µg/mL]	IC50 (MDCK) [µg/mL]	MIC [2] [µg/mL]
Cc1csc(N/N=C(/C=C/c2ccc(Cl)c(F)c2)c2nc3ccccc3[nH]2)n1	10 (≈ 24.3 µM)	–	–
Cc1csc(N/N=C(/C=C/c2ccc(F)cc2)c2nc3ccccc3[nH]2)n1	5 (≈ 13.2 µM)	–	–
COc1ccc(/C=C/C(=N/NC(N)=S)c2nc3ccccc3[nH]2)cc1	10 (≈ 28.5 µM)	–	–
COc1ccc(/C=C/C(=N/Nc2nc(C)cs2)c2nc3ccccc3[nH]2)cc1	10 (≈ 25.7 µM)	1.9 (≈ 4.88 µM)	–
NC(=S)N/N=C(/C=C/c1ccc(Br)cc1)c1nc2ccccc2[nH]1	4 (≈ 9.99 µM)	2.6 (≈ 6.5 µM)	–
Cc1ccc(/C=C/C(=N/NC(N)=S)c2nc3ccccc3[nH]2)cc1	5 (≈ 14.9 µM)	3.7 (≈ 11 µM)	–
Cc1csc(N/N=C(/C=C/c2ccc(OC(F)(F)F)cc2)c2nc3ccccc3[nH]2)n1	10 (≈ 22.6 µM)	–	–
Cc1csc(N/N=C(/C=C/c2cccc3[nH]ccc23)c2nc3ccccc3[nH]2)n1	10 (≈ 25.1 µM)	–	–
COc1cccc(/C=C/C(=N/NC(N)=S)c2nc3ccccc3[nH]2)c1OC	5 (≈ 13.1 µM)	3.9 (≈ 10.2 µM)	–
Cc1cc(/C=C/C(=N/NC(N)=S)c2nc3ccccc3[nH]2)ccc1F	4 (≈ 11.3 µM)	1.6 (≈ 4.53 µM)	–
Cc1csc(N/N=C(/C=C/c2ccc(Br)cc2)c2nc3ccccc3[nH]2)n1	10 (≈ 22.8 µM)	–	–
NC(=S)N/N=C(/C=C/c1ccccc1)c1nc2ccccc2[nH]1	5 (≈ 15.6 µM)	3.4 (≈ 10.6 µM)	–
COc1cc(OC)c(/C=C/C(=N/NC(N)=S)c2nc3ccccc3[nH]2)c(OC)c1	> 50	–	–
Cc1csc(N/N=C(/C=C/c2ccc[nH]2)c2nc3ccccc3[nH]2)n1	100 (≈ 287 µM)	–	–
CCN(CC)c1ccc(/C=C/C(=N/Nc2nc(C)cs2)c2nc3ccccc3[nH]2)cc1	2.5 (≈ 5.81 µM)	> 30	–
CO[C@H]1/C=C/O[C@@]2(C)Oc3c(C)c(O)c4c(O)c(c(/C=N/N5CCN(C)CC5)c(O)c4c3C2=O)NC(=O)/C(C)=C\C=C\[C@H](C)[C@H](O)[C@@H](C)[C@@H](O)[C@@H](C)[C@H](OC(C)=O)[C@@H]1C [RIFAMPIN]	0.25 (≈ 0.304 µM)	–	–
NC(=S)N/N=C(/C=C/c1cccc2[nH]ccc12)c1nc2ccccc2[nH]1	5 (≈ 13.9 µM)	0.91 (≈ 2.52 µM)	–
Cc1ccc(/C=C/C(=N/Nc2nc(C)cs2)c2nc3ccccc3[nH]2)cc1	10 (≈ 26.8 µM)	–	–
NC(=S)N/N=C(/C=C/c1ccc(F)cc1)c1nc2ccccc2[nH]1	2.5 (≈ 7.37 µM)	1.6 (≈ 4.71 µM)	–
NC(=S)N/N=C(/C=C/c1cc(F)cc(F)c1)c1nc2ccccc2[nH]1	5 (≈ 14 µM)	1.6 (≈ 4.48 µM)	–
CCNC(=O)Nc1nc2cc(-c3cccnc3)cc(-c3ccccn3)c2[nH]1	–	–	0.001 (≈ 0.00279 µM)
NC(=S)N/N=C(/C=C/c1ccc(Cl)c(F)c1)c1nc2ccccc2[nH]1	5 (≈ 13.4 µM)	1.5 (≈ 4.01 µM)	–
Cc1csc(N/N=C(/C=C/c2ccccc2)c2nc3ccccc3[nH]2)n1	4 (≈ 11.1 µM)	2.9 (≈ 8.07 µM)	–
NC(=S)N/N=C(/C=C/c1ccc(OC(F)(F)F)cc1)c1nc2ccccc2[nH]1	5 (≈ 12.3 µM)	0.34 (≈ 0.839 µM)	–
NC(=S)N/N=C(/C=C/c1ccc[nH]1)c1nc2ccccc2[nH]1	100 (≈ 322 µM)	–	–
Cc1csc(N/N=C(/C=C/c2ccc(F)c(C)c2)c2nc3ccccc3[nH]2)n1	10 (≈ 25.5 µM)	–	–
COc1cccc(/C=C/C(=N/Nc2nc(C)cs2)c2nc3ccccc3[nH]2)c1OC	10 (≈ 23.8 µM)	–	–
Cc1csc(N/N=C(/C=C/c2cc(F)cc(F)c2)c2nc3ccccc3[nH]2)n1	10 (≈ 25.3 µM)	–	–
CCN(CC)c1ccc(/C=C/C(=N/NC(N)=S)c2nc3ccccc3[nH]2)cc1	10 (≈ 25.5 µM)	–	–
COc1cc(OC)c(/C=C/C(=N/Nc2nc(C)cs2)c2nc3ccccc3[nH]2)c(OC)c1	> 50	–	–
